Measured values reported in ChEMBL document CHEMBL3865847, “The synthesis and biological evaluation of alkyl and benzyl naphthyridinium analogs of eupolauridine as potential antimicrobial and cytotoxic agents” (Bioorg Med Chem, 2016).

Key:
Candida albicans = experiment: Antimicrobial activity against Candida albicans B311; type: functional
Summary of the method: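 Cultured in Sabouraud dextrose broth 24 h, counted by hemocytometer, diluted to 10,000 CFU/mL. Added to serially diluted samples in 96-well plates, top final concentration 50 µg/mL (≤2.5% DMSO), incubated 37 °C. Growth by A630. MIC is the lowest concentration giving 80% inhibition against controls; IC50 from concentration versus % growth plots.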

Cryptococcus neoformans = experiment: Antimicrobial activity against Cryptococcus neoformans ATCC 52657; type: functional
Summary of the method: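 Grown in mycophil broth 72 h, hemocytometer-counted, diluted to 200,000 CFU/mL. Exposed to diluted samples in 96-well plates, maximum final 50 µg/mL (DMSO up to 2.5%), incubated 30 °C. A630 readout. MIC is the lowest concentration inhibiting 80% of growth versus controls; IC50 read from concentration versus % growth graphs.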

Pseudomonas aeruginosa = experiment: Antimicrobial activity against Pseudomonas aeruginosa ATCC 15442; type: functional
Summary of the method: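 Pseudomonas grown 24 h in trypticase soy broth, diluted 1:50. Combined with diluted samples in 96-well plates, top final concentration 50 µg/mL (≤2.5% DMSO), 37 °C incubation. Growth read at 630 nm. MIC is the lowest tested concentration inhibiting 80% of growth versus controls; IC50 from concentration versus % growth graphs.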

Plasmodium falciparum = experiment: Antimalarial activity against Plasmodium falciparum D6 infected in RBC after 48 hrs by lactate dehydrogenase assay; type: functional; details: D6, 48 h
Summary of the method: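 Parasites grown in A+ human erythrocytes in RPMI 1640 with 10% A+ human serum, 25 mM HEPES, 27 mM bicarbonate, 60 µg/mL amikacin, 37 °C under 90% N2/5% O2/5% CO2. Infected cells exposed 48 h in microtiter wells, highest concentration 4.8 µg/mL. Growth read by Malstat reagent (parasite LDH) with nitro blue tetrazolium reduction, absorbance 630 nm.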

[1] = Cytotoxicity against human KB cells assessed as cell growth inhibition after 48 hrs by neutral red dye based assay; type: functional
Summary of the method: (§1)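 Cells kept in RPMI-1640 with 10% bovine serum and 60 µg/mL amikacin, 37 °C, 5% CO2. Seeded at 25,000 cells/well, left 24 h to adhere. Samples diluted in RPMI added, highest final concentration 10 µg/mL. Growth measured by neutral red uptake after 48 h exposure.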

[2] = Cytotoxicity against human BT549 cells assessed as cell growth inhibition after 48 hrs by neutral red dye based assay; type: functional; details: BT-549, 48 h; summary of the method: as §1
[3] = Cytotoxicity against human SKOV3 cells assessed as cell growth inhibition after 48 hrs by neutral red dye based assay; type: functional; details: SK-OV-3, 48 h; summary of the method: as §1
[4] = Cytotoxicity against African green monkey Vero cells assessed as cell growth inhibition at 10 ug/ml after 48 hrs by neutral red dye based assay; type: toxicity; details: chlorocebus sabaeus; summary of the method: as §1
[5] = Inhibition of Candida albicans DNA topoisomerase 1 using pHOT1 as substrate after 30 mins by agarose gel electrophoresis
Summary of the method: (§2)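 Relaxation of supercoiled to relaxed DNA by TopoI measured with a commercial TopoI drug kit following kit protocol. IC50 calculated from dose-response curves of % inhibition versus concentration.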

DNA topoisomerase 1 = molecular target: T1, DNA topoisomerase 1 (Homo sapiens, UniProt P11387); experiment: Inhibition of human DNA topoisomerase 1 using pHOT1 as substrate after 30 mins by agarose gel electrophoresis; summary of the method: as §2
T1 sequence (P11387 whole entry): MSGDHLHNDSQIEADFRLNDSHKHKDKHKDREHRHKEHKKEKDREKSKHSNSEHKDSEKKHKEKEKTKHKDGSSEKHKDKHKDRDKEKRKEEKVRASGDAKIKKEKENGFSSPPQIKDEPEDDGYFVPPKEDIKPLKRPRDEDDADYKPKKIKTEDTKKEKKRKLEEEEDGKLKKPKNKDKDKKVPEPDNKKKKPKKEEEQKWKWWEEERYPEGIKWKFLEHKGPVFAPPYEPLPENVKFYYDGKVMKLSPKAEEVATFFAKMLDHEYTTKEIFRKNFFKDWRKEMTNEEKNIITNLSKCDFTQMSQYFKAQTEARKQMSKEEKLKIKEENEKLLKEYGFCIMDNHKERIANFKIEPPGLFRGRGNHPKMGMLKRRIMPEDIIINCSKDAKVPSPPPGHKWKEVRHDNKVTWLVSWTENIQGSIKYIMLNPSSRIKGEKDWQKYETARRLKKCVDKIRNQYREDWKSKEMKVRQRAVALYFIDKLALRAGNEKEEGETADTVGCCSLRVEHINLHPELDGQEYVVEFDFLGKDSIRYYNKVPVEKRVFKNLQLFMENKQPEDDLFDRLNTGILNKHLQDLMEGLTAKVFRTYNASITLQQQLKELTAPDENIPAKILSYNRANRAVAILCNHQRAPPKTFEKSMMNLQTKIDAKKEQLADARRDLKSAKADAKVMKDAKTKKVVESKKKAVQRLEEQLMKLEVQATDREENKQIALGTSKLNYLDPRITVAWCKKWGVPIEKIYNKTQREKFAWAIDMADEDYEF

[6] = Selectivity index, ratio of IC50 for human DNA topoisomerase 1 to IC50 for Candida albicans DNA topoisomerase 1
[7] = system: Mycobacterium intracellulare; experiment: Antimicrobial activity against Mycobacterium intracellulare ATCC 23068; type: functional
Summary of the method: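 Mycobacterium grown 72 h in Middlebrook medium with OADC supplement, diluted 1:30 in broth. Incubated at 37 °C with diluted samples in 96-well plates, highest final 50 µg/mL, DMSO at most 2.5%. Absorbance at 630 nm. MIC = lowest concentration with 80% growth inhibition relative to controls; IC50 from concentration versus % growth plots.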

[8] = Cytotoxicity against human SK-MEL cells assessed as cell growth inhibition after 48 hrs by neutral red dye based assay; type: functional; summary of the method: as §1
Staphylococcus aureus [9] = experiment: Antimicrobial activity against methicillin-resistant Staphylococcus aureus; type: functional
Summary of the method: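 MRSA precultured 24 h, diluted 1:50 in broth, added to serially diluted samples in 96-well plates (highest final DMSO 2.5%), incubated at 37 °C. Growth measured as absorbance at 630 nm versus controls. MIC is the lowest concentration giving 80% inhibition; IC50 (50% inhibition) is read from concentration versus % growth plots.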

Staphylococcus aureus [10] = experiment: Antimicrobial activity against Staphylococcus aureus ATCC 6538; type: functional
Summary of the method: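 Staphylococcus aureus grown 24 h in Eugon broth, diluted 1:50 in broth, added to serially diluted samples in 96-well plates (highest final DMSO 2.5%), incubated at 37 °C. Growth measured at 630 nm versus controls. MIC is the lowest concentration inhibiting 80% of growth; IC50 (50% inhibition) comes from concentration versus % growth plots.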

SMILES	IC50 (Candida albicans) [µg/mL]	MIC80 (Candida albicans) [µg/mL]	IC50 (Cryptococcus neoformans) [µg/mL]	MIC80 (Cryptococcus neoformans) [µg/mL]	IC50 (Pseudomonas aeruginosa) [µg/mL]	IC50 (Plasmodium falciparum) [µg/mL]	IC50 [5] [µg/mL]	IC50 (DNA topoisomerase 1) [µM]	Ratio IC50 [6]	MIC80 [7] [µg/mL]	IC50 (Staphylococcus aureus [10]) [µg/mL]	IC50 [1] [µg/mL]	IC50 [2] [µg/mL]	IC50 [3] [µg/mL]	Activity [4]	IC50 [8] [µg/mL]	IC50 (Staphylococcus aureus [9]) [µg/mL]
Cc1ccc(C[n+]2ccc3ccnc4c3c2-c2ccccc2-4)cc1.[Br-]	3.17	6.25	0.33	0.78	–	0.0095	11	28.3	1	50	–	6.8	–	< 1.1	Non-Toxic	1.9	35
C[n+]1ccc2c3c(nc4ccccc42)-c2ccccc2-c31.[I-]	23.3	25	2	6.25	–	0.033	1.5	4.54	–	–	–	6.5	7	1.3	Non-Toxic	–	20
C[n+]1ccc2c3c(nc4ccccc42)-c2ccccc2-c31.Cc1ccc(S(=O)(=O)[O-])cc1	35	–	1.93	6.25	50	0.0385	0.7	1.59	–	–	–	4.4	7.5	1.3	Non-Toxic	> 10	–
Cc1cc2c3c(nc4ccccc42)-c2ccccc2-c3[n+]1C.[I-]	25	50	1.83	3.12	–	0.02	0.5	1.71	0.71	–	–	3.5	5.4	4.5	Non-Toxic	> 10	25
CC[n+]1ccc2ccnc3c2c1-c1ccccc1-3.[I-]	35	50	13.3	25	–	0.0475	10	41.6	0.67	–	40	–	–	–	Non-Toxic	–	–
COc1cc(C[n+]2ccc3ccnc4c3c2-c2ccccc2-4)cc(OC)c1.[Br-]	20	25	0.92	3.12	–	0.011	12.5	34.5	0.83	50	–	7	> 10	< 1.1	Non-Toxic	2	9
C[n+]1ccc2c3c(nc4cc5c(cc42)OCO5)-c2ccccc2-c31.[I-]	16.1	25	0.37	1.56	–	0.028	0.425	1.02	0.94	50	–	4.2	1.2	1.2	Non-Toxic	5	–

Further lines, with some results ahead:

IC50 (Candida albicans) [µg/mL]	MIC80 (Candida albicans) [µg/mL]	IC50 (Cryptococcus neoformans) [µg/mL]	MIC80 (Cryptococcus neoformans) [µg/mL]	IC50 (Pseudomonas aeruginosa) [µg/mL]	IC50 (Plasmodium falciparum) [µg/mL]	IC50 [5] [µg/mL]	IC50 (DNA topoisomerase 1) [µM]	Ratio IC50 [6]	MIC80 [7] [µg/mL]	IC50 (Staphylococcus aureus [10]) [µg/mL]	SMILES	IC50 [1] [µg/mL]	IC50 [2] [µg/mL]	IC50 [3] [µg/mL]	Activity [4]	IC50 [8] [µg/mL]	IC50 (Staphylococcus aureus [9]) [µg/mL]
16.7	25	6	12.5	50	0.033	0.7	1.71	1	–	–	CC[n+]1ccc2c3c(nc4ccccc42)-c2ccccc2-c31.[I-]	6.8	> 10	1.3	Non-Toxic	–	–
6.17	12.5	0.48	1.56	–	0.062	15	45	0.86	50	–	Cc1ccc2c(c1)-c1c3c-2nccc3cc[n+]1Cc1ccccc1.[Br-]	0.52	1.8	0.58	Non-Toxic	1.4	–
3	6.25	0.18	0.78	–	0.0042	21	53.7	0.95	50	–	Clc1cccc(C[n+]2ccc3ccnc4c3c2-c2ccccc2-4)c1.[Br-]	0.68	1.6	0.055	Non-Toxic	1.15	–
–	–	1.19	6.25	–	0.035	18	50	0.86	50	–	O=[N+]([O-])c1ccc(C[n+]2ccc3ccnc4c3c2-c2ccccc2-4)cc1.[Br-]	1.8	4	0.62	Non-Toxic	4.9	–
16.7	25	0.7	1.56	–	0.032	5.75	12.3	1.15	50	–	COc1ccc2c(c1)-c1c3c-2nccc3cc[n+]1Cc1ccccc1.[Br-]	0.2	1.1	0.15	Non-Toxic	1.5	–
13.3	25	0.82	1.56	–	0.095	11	30.8	0.92	–	–	Cc1cc2cc[n+](Cc3ccccc3)c3c2c(n1)-c1ccccc1-3.[Br-]	> 10	3.5	1.7	Non-Toxic	4.2	–
2.5	6.25	0.3	0.78	40	0.013	21	48.4	0.95	50	–	Brc1cccc(C[n+]2ccc3ccnc4c3c2-c2ccccc2-4)c1.[Br-]	0.18	1.15	0.095	Non-Toxic	0.65	–
1.5	3.12	0.52	0.78	–	0.033	–	–	–	50	–	Fc1ccc2c(c1)-c1c3c-2nccc3cc[n+]1Cc1ccccc1.[Br-]	1.3	2.5	0.53	Non-Toxic	5.6	–
